Most compounds without a hit are left out; they make up all but 2.3% or so of the library.
TRPC4 agonist – activators of mouse TRPC4 channel. Q9QUQ5. HEK293 TRPC4beta/mu-opioid, Fluo4 calcium fluorescence; hits give high values. B-score at 10 µM. 0.49% of 310,000 active;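 active = B-score above 5 SD of library B-scores, and initial fluorescence ratio not above library mean plus 5 SD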;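 also: positive B-score marks a calcium rise read as TRPC4 activation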
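system = HEK293 cells stably co-expressing mouse TRPC4beta and mu-opioid receptor | schedule = Fluo4 dye loading 45 min at room temperature, 110 s recording | measure = B-scored integrated calcium fluorescence ratio | signal = Fluo4 calcium-sensitive dye fluorescence, kinetic, 1 Hz baseline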
TRPC6 act – mouse TRPC6 channel activation; HEK293-TRPC6 membrane potential dye fluorescence; hits give high values; B-score at 10 µM; 0.13% of 310,000 active;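 active = B-score of the integrated fluorescence ratio above library mean plus 3 SD, and starting fluorescence ratio within library mean plus 5 SD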;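 also: higher score means more depolarization so channel activation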
TRPC4 PAM – allosteric potentiators of mouse TRPC4 channel | Q9QUQ5 | HEK293 TRPC4beta/mu-opioid, DAMGO EC20, Fluo-4 Ca2+ flux; hits give high values | B-score at 10 µM | 0.42% of 310,000 active;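 active = B-score of calcium response area above 5 SD of library B-scores, with initial fluorescence ratio within 5 SD of library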;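 also: B-score of integrated fluorescence ratio over time as area under calcium response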
TRPC4 block – blocks the mouse TRPC4 cation channel. Q9QUQ5. HEK293 TRPC4beta/mu-opioid, DAMGO-evoked Fluo4 calcium flux; hits give low values. B-score at 10 µM. 0.39% of 300,000 active. AID 2247;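 active = B-score over 3 SD under the library average, no early fluorescence shift, positive overall ratio signal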
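Material: HEK293 cells with stable TRPC4beta plus mu-opioid receptor expression / Probe or stimulus: DAMGO in two steps, submaximal then maximal / Compound: single concentration per test compound / Technique: kinetic Fluo4 fluorescence imaging of calcium influx / Read-out: per-well B score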
TRPC6 inh – inhibitors of mouse TRPC6 channel | Q61143 | HEK293-TRPC6, membrane potential dye, ACh-evoked depolarization; hits give low values | B-score at 10 µM | 1.1% of 310,000 active | AID 2553;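 active = B-score under library mean minus 3 SD, initial fluorescence not abnormally high, positive integrated signal ratio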;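 also: B-score derived from integrated fluorescence ratio over the kinetic read; more negative B-score means stronger inhibition of depolarization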
TRPC4 sel inh 2 – second selectivity test of TRPC6 inhibitors: effect on mouse TRPC4. 42% of 920 active. shares compounds with TRPC6 inh. inhibition, % at 10 µM. HEK293 TRPC4/MOR, membrane potential dye fluorescence; channel activated by saturating DAMGO dose;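 active = compounds whose fluorescence signal differed from control wells by over 3 SD, either direction, in both duplicate plates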
TRPC4 spec – tests whether TRPC6 inhibitors also affect mouse TRPC4. shares compounds with TRPC6 inh. activity change, negative = inhibition, % at 10 µM. 61% of 920 active. HEK293 TRPC4/mu-opioid, membrane potential fluorescence;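 active = rise or fall in signal beyond 3 SD of buffer-only wells in both replicate plates, either sign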;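 also: integrated kinetic ratio of fluorescence range over baseline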
HEK293 MPD ctr 2-1 – parental HEK293 nonspecific activity of TRPC6 inhibitors, second screen; shares compounds with TRPC6 inh; parental HEK293 membrane potential dye fluorescence; maximal acetylcholine challenge after compound addition; signal change vs control, % at 10 µM; 31% of 920 active; AID 2779;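 active = membrane potential signal moving either way by over 3 SD of the maximum-effect control, in both duplicate plates, meaning non-specific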
HEK293 MPD ctr-1 – counter-screen for TRPC6 inhibitors: effect in parental HEK293 cells | shares compounds with TRPC6 inh | parental HEK293 membrane potential dye fluorescence | 60% of 920 active | AID 2780 | membrane potential signal change, % at 10 µM;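 active = membrane potential signal shifting up or down by more than 3 SD of buffer-only wells, on both duplicate plates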
HEK293 MPD ctr-2 – counter-screen for TRPC6 modulators: effect in parental HEK293 cells; 51% of 2,400 active; AID 488924; membrane potential dye fluorescence; shares compounds with TRPC6 inh; membrane potential signal change, % at 10 µM;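 active = membrane potential signal moves up or down beyond 5 SD from buffer-only wells, on both duplicate plates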
HEK293 MPD ctr 2-2 – second check of TRPC6 modulator effects in parental HEK293 cells. inhibition, % at 10 µM. membrane potential dye fluorescence; after compound, maximal acetylcholine stimulation. shares compounds with TRPC6 inh. 14% of 2,400 active;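 active = membrane potential signal drops by more than 5 SD from the mean control signal, in both duplicate plates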;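 also: plate controls were acetylcholine ECmax control wells for no effect and buffer only wells for full effect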
TRPC4 ctr mod – mouse TRPC4 off-target activity of TRPC6 modulators | 69% of 2,400 active | percent change from control (negative = decrease, positive = increase), % at 10 µM | shares compounds with TRPC6 inh | HEK293 TRPC4/mu-opioid, membrane potential fluorescence | AID 488927;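 active = membrane potential signal moved up or down beyond 5 SD of buffer control wells, in both duplicate plates, actives on both sides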;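 also: plate controls were assay buffer wells for no effect and DAMGO maximal-effect wells for full effect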
TRPC4 ctr inh 2 – second selectivity test of TRPC6 modulators against mouse TRPC4 | 55% of 2,400 active | inhibition, % at 10 µM | HEK293 TRPC4/mu-opioid, membrane potential dye fluorescence; stimulated with maximal-effect DAMGO | shares compounds with TRPC6 inh | AID 488928;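 active = drop in membrane potential signal beyond 5 SD of the control wells in both duplicate plates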;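 also: TRPC4 counter screen for TRPC6 hits run under conditions tuned for TRPC6 not TRPC4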
TRPC6 inh conf – mouse TRPC6 inhibitor confirmation; shares compounds with TRPC6 inh; HEK293-TRPC6, membrane potential dye, ACh-evoked depolarization; inhibition, % at 10 µM; 43% of 3,300 active; AID 488960;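 active = fluorescence ratio falls more than 5 SD below the full-stimulation control mean, in both duplicate runs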;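 also: integrated fluorescence ratio of peak minus minimum over baseline after agonist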
TRPC6 act conf – confirmation of mouse TRPC6 activators; 11% of 2,800 active; activation, % at 10 µM; AID 488961; shares compounds with TRPC6 inh; HEK293-TRPC6 membrane potential dye fluorescence, FDSS;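 active = ratio signal rise beyond 5 SD above unstimulated control wells' mean, seen in both duplicate runs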;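 also: plate controls were buffer EC0 wells for no effect and acetylcholine ECmax response for full effect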
An asterisk follows results filed as active; i = inactive; . = not tested or not shown; + = active, no number.

SMILES	TRPC4 agonist	TRPC6 act	TRPC4 PAM	TRPC4 block	TRPC6 inh	HEK293 MPD ctr-2	HEK293 MPD ctr 2-2	TRPC4 ctr mod	TRPC4 ctr inh 2	TRPC6 inh conf	TRPC6 act conf	others
COc1ccc2c(c1OC)C(=O)OC2C1c2c(cc3c(c2OC)OCO3)CCN1C (stereo not given)	i	i	i	i	i	.	.	.	.	.	.
O=C(CCn1c(=O)[nH]c2ccsc2c1=O)N1CCN(c2cccc(Cl)c2)CC1	i	15.1*	i	i	-12.9*	i	i	i	i	56.0%*	93.5%*
COC(=O)c1ccccc1NC(=O)C1CCCC1	i	i	i	i	i	.	.	.	.	.	.
CCOC(=O)N1c2ccccc2Sc2ccccc21	i	i	i	i	i	.	.	.	.	.	.
CCN(CC)C(=O)C(C(=O)c1cccc([N+](=O)[O-])c1)n1cc(Cl)ccc1=O (stereo not given)	i	i	i	i	i	.	.	.	.	.	.
Cc1sc2cc3c(c(C(=O)c4ccccc4)[n+]2c1C)-c1cccc2cccc-3c12	i	i	i	-6*	-8.57*	.	.	.	.	i	i	TRPC4 sel inh 2=i;TRPC4 spec=-28.1%*;HEK293 MPD ctr 2-1=i;HEK293 MPD ctr-1=-501.5%*
Cc1c(Br)c([N+](=O)[O-])nn1C(C)C(=O)N1CCc2ccccc2C1 (stereo not given)	i	i	i	i	-5.98*	i	93.0%*	19.0%*	i	80.0%*	i
CCOC1=C/C(=C/c2c(N)n3nc(-c4ccccc4)sc3nc2=O)C=CC1=O	i	13.2*	i	i	-5.26*	427.5%*	140.0%*	52.0%*	i	i	73.0%*
Cc1cccnc1NCC(O)COc1ccccc1 (stereo not given)	i	i	i	i	-6.48*	i	i	i	i	i	i
CCOC(=O)c1c(CN2CCN(C)CC2)n(C)c2cc(Br)c(OC)cc12	i	i	i	i	-5.49*	-113.0%*	i	-21.5%*	72.0%*	44.0%*	i
CC(/C=C/c1cccc([N+](=O)[O-])c1)=N/NC(=O)c1cccnc1	i	i	i	i	-5.86*	i	i	i	i	i	i
N=c1c(C(=O)NCCN2CCOCC2)cc2c(=O)n3ccccc3nc2n1Cc1ccc(F)cc1	i	i	i	i	-7.74*	-74.5%*	90.5%*	-17.0%*	45.0%*	56.0%*	i
Cc1ccc(N2C=Nc3ccc(C)c4nc(C)cc2c34)cc1	i	i	i	i	-10.1*	-248.5%*	64.5%*	-52.5%*	73.5%*	60.5%*	i
CC(C)Oc1ccc(C(=O)Nc2c3c(nn2-c2ccccc2)CS(=O)(=O)C3)cc1	i	i	i	i	i	.	.	.	.	.	.
Cc1ccc2c(Cl)c(C)c(N3CCCC3)nc2n1	i	i	i	i	-5.71*	-243.5%*	70.0%*	-40.5%*	52.0%*	54.0%*	i
C[n+]1ccccc1/C=C/c1ccc(F)c(F)c1	i	i	i	i	-7.21*	.	.	.	.	80.3%*	i	TRPC4 sel inh 2=i;TRPC4 spec=-33.6%*;HEK293 MPD ctr 2-1=33.5%*;HEK293 MPD ctr-1=-595.5%*
OCC(Cc1ccccc1)Nc1c2ccccc2nc2ccccc12 (stereo not given)	i	i	i	i	-8.99*	i	i	-88.0%*	69.5%*	54.5%*	i
Cc1ccccc1NCCC(=O)Nc1ccc(Cl)cc1	i	i	i	i	i	.	.	.	.	.	.
CCOC(=O)c1c[nH]c2c(Cl)c(Cl)ccc2c1=O	i	i	i	i	-9.97*	.	.	.	.	i	i	TRPC4 sel inh 2=i;TRPC4 spec=-24.6%*;HEK293 MPD ctr 2-1=i;HEK293 MPD ctr-1=-298.0%*
O=C(NNC(=S)Nc1ccccc1)c1cccs1	i	i	i	i	i	.	.	.	.	.	.
CCOC(=O)c1sc2nc3c(SCC(=O)O)cc(C(=O)c4cc(F)ccc4O)cn3c(=O)c2c1C	i	i	i	i	i	.	.	.	.	.	.
CCCCOc1ccc(C(=O)N2CCNC(=O)C2)cc1	i	i	i	i	i	.	.	.	.	.	.
COc1cccc(-c2nc(NCCN3CCOCC3)c3ccccc3n2)c1O	i	i	i	i	i	.	.	.	.	.	.
Cc1ccc(-c2csc(N=C(N)N)n2)c(C)c1	i	i	i	i	-5.45*	94.0%*	i	12.0%*	52.0%*	i	.
CCC(C)(C)NC(=O)Cn1c(-c2ccc(C)cc2)noc1=O	i	i	i	i	i	.	.	.	.	.	.
CC(C)=CC(=O)N1CCCC(N2CCN(c3ccc(F)cc3)CC2)C1 (stereo not given)	i	i	i	i	i	.	.	.	.	.	.
CC(=O)c1c(C)nc2ccccc2c1N	i	i	i	i	-5.24*	-195.0%*	i	-31.5%*	i	i	i
Cc1cc2c3c(ccc(C)c3n1)N=CN2c1ccccc1	i	i	i	i	-8.07*	-240.0%*	77.0%*	-46.5%*	65.5%*	52.5%*	i
OC(C#CCN1CCCC1)(c1ccccc1)c1cccnc1 (stereo not given)	i	i	i	i	-6.09*	i	69.0%*	i	i	81.5%*	i
CC1(C)Cc2nc3oc4c(=O)n(CC(=O)Nc5ccc(Cl)cc5)cnc4c3cc2CO1	i	i	i	i	-8.32*	.	.	.	.	i	i	TRPC4 sel inh 2=i;TRPC4 spec=i;HEK293 MPD ctr 2-1=i;HEK293 MPD ctr-1=i

Source: PubChem BioAssay (Johns Hopkins Ion Channel Center)
